Data taken from ChEMBL document CHEMBL1124492, “Folate analogues. 32. Synthesis and biological evaluation of 2-desamino-2-methyl-N10-propargyl-5,8-dideazafolic acid and related compounds” (J Med Chem, 1989).
pIC50: −log10 of the molar value. Each block holds one compound with its values, some of them ahead of it.

Columns and labels:
H35R0.3 [1] = assay: Inhibition of growth of H35R cells; type: functional, cell-based, Homo sapiens; conditions: Rattus norvegicus
[2] = Inhibition of growth of H35N cells; type: functional, cell-based
Lymphoma cell line = assay: Inhibition of growth of tumor cells, manca human lymphoma cells; type: functional, cell-based
Lacticaseibacillus casei = assay: Inhibition of growth of Lactobacillus casei; type: functional, organism-based
Enterococcus faecium = assay: Inhibition of growth of Staphylococcus faecium; type: functional, organism-based
Thymidylate synthase [3] = biological target: T1, Thymidylate synthase (Homo sapiens, UniProt P04818); assay: Inhibition of purified human thymidylate synthase from a SV40-transformed human fibroblast cell line cloned in Escherichia coli
T1 sequence (P04818 whole entry): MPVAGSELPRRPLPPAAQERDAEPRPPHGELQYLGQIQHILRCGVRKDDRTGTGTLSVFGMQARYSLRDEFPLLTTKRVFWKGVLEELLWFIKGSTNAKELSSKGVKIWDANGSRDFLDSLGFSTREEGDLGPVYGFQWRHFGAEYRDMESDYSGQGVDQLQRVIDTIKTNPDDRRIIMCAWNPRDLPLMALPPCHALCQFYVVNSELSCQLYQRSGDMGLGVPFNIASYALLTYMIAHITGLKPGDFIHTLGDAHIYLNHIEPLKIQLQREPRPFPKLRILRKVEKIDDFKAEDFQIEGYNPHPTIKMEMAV

[4] = Inhibition of growth of colon adenocarcinoma SW 480 cells; type: functional, cell-based; conditions: Homo sapiens, SW480
H35R0.3 [5] = assay: Inhibition of (6RS)-5-formyltetrahydrofolate (2 uM) transport in H35 hepatoma cell culture and % uptake was determined in presence of inhibitor methotrexate (50 uM); type: functional, cell-based
Outline: (§1)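 H35 hepatoma cells were grown to confluence, washed twice with Hanks BSS and incubated at 37 °C. [3H]-(6RS)-5-formyltetrahydrofolate (2 μM, 3.8×10^5 dpm/nmol) was added with or without inhibitor, and uptake was sampled at 10 min, within its linear range. Uptake is expressed as percent of the no-inhibitor control, as the mean of duplicate samples.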

H35R0.3 [6] = assay: Inhibition of methotrexate (5 uM) transport in H35 hepatoma cell culture and % uptake was reported in presence of inhibitor DMPDDF (50 uM); type: functional, cell-based
Outline: (§2)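 Confluent H35 hepatoma monolayers were washed twice with Hanks BSS and held at 37 °C. [3H]methotrexate (5 μM, 5.5×10^5 dpm/nmol) was added with or without inhibitor, and uptake was taken at 4 min, within its linear range. Results are percent of the uninhibited control uptake, averaged from duplicate samples.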

H35R0.3 [7] = assay: Inhibition of methotrexate (5 uM) transport in H35 hepatoma cell culture; type: functional, cell-based; outline: as §2
H35R0.3 [8] = assay: Inhibition of methotrexate (5 uM) transport in H35 hepatoma cell culture and % uptake was reported in presence of inhibitor PDDF (50 uM); type: functional, cell-based; outline: as §2
H35R0.3 [9] = assay: Inhibition of methotrexate (5 uM) transport in H35 hepatoma cell culture and % uptake was reported in presence of inhibitor methotrexate (50 uM); type: functional, cell-based; outline: as §2
H35R0.3 [10] = assay: Inhibition of (6RS)-5-formyltetrahydrofolate (2 uM) transport in H35 hepatoma cell culture; type: functional, cell-based; outline: as §1
[11] = Inhibition of growth of H35FF cells; type: functional, cell-based
Outline: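 The H35FF line was derived from H35 cells by growth in 25 μM (6RS)-5-formyltetrahydrofolate, held constant, with FdUR raised from 0.3 nM in 3-fold steps to 100 nM. This selection amplifies thymidylate synthase to about 70 times the H35N level.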

Dihydrofolate reductase [12] = biological target: Dihydrofolate reductase (Lactobacillus casei, UniProt P00381); assay: Inhibition of dihydrofolate reductase in Lactobacillus casei; set-up: species or system Lacticaseibacillus casei
Sequence of Dihydrofolate reductase (Lactobacillus casei, UniProt P00381) (P00381 whole entry): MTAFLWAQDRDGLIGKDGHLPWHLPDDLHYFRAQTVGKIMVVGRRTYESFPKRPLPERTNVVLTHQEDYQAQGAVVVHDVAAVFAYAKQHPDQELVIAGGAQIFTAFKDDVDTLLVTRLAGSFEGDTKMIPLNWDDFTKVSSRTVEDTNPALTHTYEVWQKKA

[13] = biological target: Bifunctional purine biosynthesis protein ATIC (Homo sapiens, UniProt P31939); assay: Inhibition of AICAR formyltransferase from extract of Manca human lymphoma cells; type: cell-based
Sequence of Bifunctional purine biosynthesis protein ATIC (P31939 whole entry): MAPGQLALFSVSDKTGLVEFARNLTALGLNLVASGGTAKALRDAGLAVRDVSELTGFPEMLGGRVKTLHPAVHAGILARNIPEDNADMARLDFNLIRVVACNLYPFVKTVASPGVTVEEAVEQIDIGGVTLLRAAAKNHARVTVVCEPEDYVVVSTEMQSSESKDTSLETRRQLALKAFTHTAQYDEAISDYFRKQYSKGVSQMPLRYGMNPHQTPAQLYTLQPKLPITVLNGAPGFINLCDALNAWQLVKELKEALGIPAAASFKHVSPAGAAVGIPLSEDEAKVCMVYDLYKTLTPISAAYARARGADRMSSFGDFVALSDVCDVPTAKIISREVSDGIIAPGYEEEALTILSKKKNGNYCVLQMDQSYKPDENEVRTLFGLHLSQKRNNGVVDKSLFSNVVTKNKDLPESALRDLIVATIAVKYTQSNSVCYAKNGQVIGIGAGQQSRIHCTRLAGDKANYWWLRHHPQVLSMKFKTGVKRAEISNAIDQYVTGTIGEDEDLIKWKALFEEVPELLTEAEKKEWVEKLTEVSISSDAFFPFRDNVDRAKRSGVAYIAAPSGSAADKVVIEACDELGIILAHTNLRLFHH

H35R0.3 [14] = assay: Inhibition of (6RS)-5-formyltetrahydrofolate (2 uM) transport in H35 hepatoma cell culture and % uptake was determined in presence of inhibitor DMPDDF (50 uM); type: functional, cell-based; outline: as §1
H35R0.3 [15] = assay: Inhibition of methotrexate (5 uM) transport in H35 hepatoma cell culture and % uptake was reported in presence of inhibitor (6RS)-5-formyltetrahydrofolate (50 uM); type: functional, cell-based; outline: as §2
H35R0.3 [16] = assay: Inhibition of (6RS)-5-formyltetrahydrofolate (2 uM) transport in H35 hepatoma cell culture and % uptake was determined in presence of inhibitor aminopterin (50 uM); type: functional, cell-based; outline: as §1
H35R0.3 [17] = assay: Inhibition of (6RS)-5-formyltetrahydrofolate (2 uM) transport in H35 hepatoma cell culture and % uptake was determined in presence of inhibitor folic acid (50 uM); type: functional, cell-based; outline: as §1
Thymidylate synthase [18] = biological target: T2, Thymidylate synthase (Lactobacillus casei, UniProt P00469); assay: Inhibition of thymidylate synthase in Lactobacillus casei; set-up: species or system Lacticaseibacillus casei
T2 sequence (P00469 whole entry): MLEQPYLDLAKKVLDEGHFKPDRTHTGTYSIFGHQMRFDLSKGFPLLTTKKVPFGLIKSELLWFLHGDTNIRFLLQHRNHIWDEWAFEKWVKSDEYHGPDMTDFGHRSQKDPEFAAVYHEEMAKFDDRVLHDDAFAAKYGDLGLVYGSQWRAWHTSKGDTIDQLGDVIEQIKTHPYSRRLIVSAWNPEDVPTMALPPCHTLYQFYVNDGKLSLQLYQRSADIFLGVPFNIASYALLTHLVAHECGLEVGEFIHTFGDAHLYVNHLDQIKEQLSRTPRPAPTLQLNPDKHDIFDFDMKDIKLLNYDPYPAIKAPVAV

H35R0.3 [19] = assay: Inhibition of (6RS)-5-formyltetrahydrofolate (2 uM) transport in H35 hepatoma cell culture and % uptake was determined in presence of inhibitor PDDF (50 uM); type: functional, cell-based; outline: as §1
H35R0.3 [20] = assay: Inhibition of methotrexate (5 uM) transport in H35 hepatoma cell culture and % uptake was reported in presence of inhibitor folic acid (50 uM); type: functional, cell-based; outline: as §2
H35R0.3 [21] = assay: Inhibition of (6RS)-5-formyltetrahydrofolate (2 uM) transport in H35 hepatoma cell cultured and % uptake was determined in presence of inhibitor (6RS)-5-formyltetrahydrofolate (50 uM); type: functional, cell-based; outline: as §1
H35R0.3 [22] = assay: Inhibition of methotrexate (5 uM) transport in H35 hepatoma cell culture and % uptake was reported in presence of inhibitor aminopterin (50 uM); type: functional, cell-based; outline: as §2
[23] = biological target: T3, Trifunctional purine biosynthetic protein adenosine-3 (Homo sapiens, UniProt P22102); assay: Inhibition of GAR formyltransferase from extract of Manca human lymphoma cells; type: cell-based
T3 sequence (P22102 whole entry): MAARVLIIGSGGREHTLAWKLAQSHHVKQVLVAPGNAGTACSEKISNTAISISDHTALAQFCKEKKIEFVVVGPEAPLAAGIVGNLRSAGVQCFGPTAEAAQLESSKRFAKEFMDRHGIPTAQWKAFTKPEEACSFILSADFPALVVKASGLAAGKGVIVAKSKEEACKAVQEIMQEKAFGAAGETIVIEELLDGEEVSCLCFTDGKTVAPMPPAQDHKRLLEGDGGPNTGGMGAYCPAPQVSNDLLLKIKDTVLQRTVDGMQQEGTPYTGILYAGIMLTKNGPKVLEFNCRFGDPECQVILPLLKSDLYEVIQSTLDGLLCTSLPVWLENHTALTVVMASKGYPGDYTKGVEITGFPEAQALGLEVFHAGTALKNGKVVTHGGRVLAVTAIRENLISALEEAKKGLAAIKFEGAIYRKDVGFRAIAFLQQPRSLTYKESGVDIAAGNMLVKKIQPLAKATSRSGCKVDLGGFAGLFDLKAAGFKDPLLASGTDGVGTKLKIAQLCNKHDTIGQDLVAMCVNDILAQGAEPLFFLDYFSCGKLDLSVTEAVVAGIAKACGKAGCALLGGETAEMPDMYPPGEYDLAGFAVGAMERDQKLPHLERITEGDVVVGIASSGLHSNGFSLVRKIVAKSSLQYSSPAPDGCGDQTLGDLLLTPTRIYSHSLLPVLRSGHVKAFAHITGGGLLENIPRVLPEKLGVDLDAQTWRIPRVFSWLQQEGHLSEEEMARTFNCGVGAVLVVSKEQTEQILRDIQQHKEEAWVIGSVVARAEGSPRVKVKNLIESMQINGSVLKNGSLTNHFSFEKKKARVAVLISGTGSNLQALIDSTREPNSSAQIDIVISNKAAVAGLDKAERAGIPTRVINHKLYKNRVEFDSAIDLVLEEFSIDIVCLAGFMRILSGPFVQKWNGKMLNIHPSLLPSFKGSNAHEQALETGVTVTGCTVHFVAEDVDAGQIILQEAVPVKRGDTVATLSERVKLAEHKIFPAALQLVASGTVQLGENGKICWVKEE

Thymidylate synthase [24] = biological target: T1, Thymidylate synthase; assay: Inhibition of pure human thymidylate synthase from extract of Manca human lymphoma cells; type: cell-based
Dihydrofolate reductase [25] = biological target: T4, Dihydrofolate reductase (Homo sapiens, UniProt P00374); assay: Inhibition of pure human dihydrofolate reductase (DHFR) from lymphoblastoid cells
T4 sequence (P00374 whole entry): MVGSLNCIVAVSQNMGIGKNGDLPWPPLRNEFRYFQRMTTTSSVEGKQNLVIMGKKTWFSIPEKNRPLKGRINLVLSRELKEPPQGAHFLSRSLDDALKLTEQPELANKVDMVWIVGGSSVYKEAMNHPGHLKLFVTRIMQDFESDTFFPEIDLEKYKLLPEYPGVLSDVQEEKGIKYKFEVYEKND

SMILES: C#CCN(Cc1ccc2[nH]c(N)nc(=O)c2c1)c1ccc(C(=O)NC(CCC(=O)O)C(=O)O)cc1 (centres undefined)
pIC50 (H35R0.3 [1]): 5.70 | pIC50 [2]: 5.44 | pIC50 (Lymphoma cell line): 6.25 | pIC50 (Lacticaseibacillus casei): 9.40 | pIC50 (Enterococcus faecium): 9.89

SMILES: C#CCN(Cc1ccc2nc(C(F)(F)F)nc(O)c2c1)c1ccc(C(=O)NC(CCC(=O)O)C(=O)O)cc1 (centres undefined)
pIC50 [4]: < 4.00

SMILES: CN(Cc1cnc2nc(N)nc(N)c2n1)c1ccc(C(=O)N[C@@H](CCC(=O)O)C(=O)O)cc1 [METHOTREXATE]
pIC50 (H35R0.3 [1]): 6.04 | pIC50 [2]: 8.00 | pIC50 [11]: 8.00

The next lines start with results.

pIC50 (Thymidylate synthase [3]): 4.95
SMILES: C#CCN(Cc1ccc2nc(C)n(C)c(=O)c2c1)c1ccc(C(=O)NC(CCC(=O)O)C(=O)O)cc1 (centres undefined)
pIC50 [4]: < 4.00

pIC50 (Dihydrofolate reductase [12]): 4.46 | pIC50 [13]: < 4.22 | pIC50 (Lymphoma cell line): 7.89 | pIC50 (Thymidylate synthase [18]): 7.00 | pIC50 [23]: < 4.77 | pIC50 (Thymidylate synthase [24]): 7.22 | pIC50 (Thymidylate synthase [3]): 8.01 | pIC50 (Dihydrofolate reductase [25]): < 4.52
SMILES: C#CCN(Cc1ccc2nc(C)nc(O)c2c1)c1ccc(C(=O)NC(CCC(=O)O)C(=O)O)cc1 (centres undefined)
Uptake (H35R0.3 [5]): 22% | Uptake (H35R0.3 [6]): 25% | Uptake (H35R0.3 [7]): 100% | Uptake (H35R0.3 [8]): 100% | Uptake (H35R0.3 [9]): 25% | pIC50 (H35R0.3 [1]): 5.65 | Uptake (H35R0.3 [10]): 100% | pIC50 [2]: 7.26 | pIC50 [11]: 5.14 | Uptake (H35R0.3 [14]): 8.5% | Uptake (H35R0.3 [15]): 25% | Uptake (H35R0.3 [16]): 11% | Uptake (H35R0.3 [17]): 83% | pIC50 (Lacticaseibacillus casei): 7.66 | Uptake (H35R0.3 [19]): 90% | Uptake (H35R0.3 [20]): 85% | Uptake (H35R0.3 [21]): 22% | Uptake (H35R0.3 [22]): 25% | pIC50 (Enterococcus faecium): 8.22 | pIC50 [4]: 7.30
